From PMC7810645 (Targeted Oncology, 2020)
Where two headings read alike, the source gives them in different places.

What was measured:
PARP1 = conditions: read-out: IC50, enzymatic activity of PARP1; cited from earlier work
PARP2 = conditions: read-out: IC50, enzymatic activity of PARP2; cited from earlier work
[1] = test system: PARP enzymes at sites of DNA damage; conditions: cited from earlier work
patients [2] = conditions: cited from earlier work
[3] = test system: patients with recurrent, platinum-sensitive ovarian cancer; conditions: niraparib 300 mg daily + bevacizumab 15 mg/kg d1 q21d vs niraparib 300 mg daily alone; cited from earlier work
[4] = test system: patients with high-grade epithelial ovarian, fallopian tube, or primary peritoneal cancer; format: in vivo, human
In short: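 Patients had newly diagnosed stage IIIB–IV disease, ECOG 0–1 and no prior anticancer therapy. All received six cycles of carboplatin AUC 5 plus paclitaxel 175 mg/m2 and bevacizumab, each d1 q21d. Oral maintenance drug began within 9 weeks, continuous BID in 28-day cycles, first dose 7 days before bevacizumab. Three-patient cohorts (Fibonacci triplets). DLTs were assessed over the first two cycles, with AEs graded by CTCAE v4.03.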

[5] = Rucaparib plasma pharmacokinetics in patients; format: in vivo, human; conditions: for AUC(0-t) / Tmax / Cmax: human, plasma, oral; for Tmax: mean (±SD)
In short: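 Oral dosing was 400, 500 or 600 mg BID. Cycle 1 blood was drawn on day −7 (first dose, before bevacizumab), day 1 (bevacizumab infusion) and day 21, at 1, 2, 3, 4, 6, 8 and 24 h post-dose. Plasma was assayed by validated HPLC-MS. Day −7 yielded Cmax, Tmax and AUC0–8h, and days 1/21 gave steady-state Cmax, Cmin and AUC, all by noncompartmental analysis. Summaries were mean, SD, CV, median and geometric mean.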

patients [6] = conditions: rucaparib 600 mg BID single agent, ARIEL3; cited from earlier work
[7] = rucaparib 400 mg BID (n = 3) + bevacizumab
[8] = rucaparib 500 mg BID (n = 3) + bevacizumab
[9] = rucaparib 600 mg BID (n = 3) + bevacizumab
[10] = steady state, day 1 (bevacizumab infusion), 400 mg BID, n 3
[11] = steady state, day 1 (bevacizumab infusion), 500 mg BID, n 3
[12] = steady state, day 1 (bevacizumab infusion), 600 mg BID, n 3
[13] = steady state, day 21, with bevacizumab, 400 mg BID, n 2
[14] = steady state, day 21, with bevacizumab, 500 mg BID, n 3
[15] = steady state, day 21, with bevacizumab, 600 mg BID, n 2

Cn1ncnc1[C@H]1c2n[nH]c(=O)c3cc(F)cc(c23)N[C@@H]1c1ccc(F)cc1 [talazoparib]
IC50 (PARP1): […] | IC50 (PARP2): […] | potency for DNA trapping [1]: more potent DNA trapping abilities

NC(=O)c1cccc2cn(-c3ccc([C@@H]4CCCNC4)cc3)nc12 [niraparib]
incidence of thrombocytopenia and hypertension (patients [2]; vs olaparib or rucaparib): higher incidence | PFS adjusted hazard ratio [3]: 0.35

bevacizumab
most frequent bevacizumab-related AE ([4]; combination with rucaparib): hypertension

CNCc1ccc(-c2[nH]c3cc(F)cc4c3c2CCNC4=O)cc1 [rucaparib]
maximum tolerated dose (MTD) ([4]; BID, combined with bevacizumab 15 mg/kg d1 q21d): 500 mg | safety concerns from the combination of rucaparib and bevacizumab ([4]; all dose cohorts): no new safety concerns | Anemia, grade 1: number of patients with an event [4, 7]: 1 | Arthralgia, grade 1: number of patients with an event [4, 7]: 2 (2) | Arthralgia, grade 1: number of total events [4, 7]: 2 (2) | Cutaneous erythema, grade 1: number of patients with an event [4, 7]: 1 | Fatigue, grade 1: number of patients with an event [4, 7]: 1 | Feet paresthesia, grade 1: number of patients with an event [4, 7]: 1 | Genital herpes, grade 1: number of patients with an event [4, 7]: 1 | Genital herpes, grade 2: number of patients with an event [4, 7]: 1 | Headache, grade 1: number of patients with an event [4, 7]: 1 | Mucosal dryness, grade 1: number of patients with an event [4, 7]: 1 | Nausea, grade 1: number of patients with an event [4, 7]: 1 | Neuropathy, grade 1: number of patients with an event [4, 7]: 1 | Transaminases increase, grade 1: number of patients with an event [4, 7]: 1 | dose-limiting toxicities (DLTs) ([4]; rucaparib 400 mg BID + bevacizumab 15 mg/kg d1 q21d): No DLTs | Abdominal pain, grade 1: number of patients with an event [4, 8]: 1 | Arthralgia, grade 1: number of patients with an event [4, 8]: 1 | Bleeding gums, grade 1: number of patients with an event [4, 8]: 1 | Diarrhea, grade 1: number of patients with an event [4, 8]: 1 | Diarrhea, grade 1: number of total events [4, 8]: 3 | Dysgeusia, grade 1: number of patients with an event [4, 8]: 1 | Dysgeusia, grade 2: number of patients with an event [4, 8]: 1 | Fatigue, grade 1: number of patients with an event [4, 8]: 1 | Flushes, grade 1: number of patients with an event [4, 8]: 1 | High cholesterol, grade 1: number of patients with an event [4, 8]: 1 | High cholesterol, grade 2: number of patients with an event [4, 8]: 1 | Hypertension, grade 2: number of patients with an event [4, 8]: 3 (3) | Hypertension, grade 2: number of total events [4, 8]: 3 (3) | Insomnia, grade 2: number of patients with an event [4, 8]: 1 | Nausea, grade 1: number of patients with an event [4, 8]: 2 (2) | Nausea, grade 1: number of total events [4, 8]: 2 (2) | Transaminases increase, grade 1: number of patients with an event [4, 8]: 1 | Vomiting, grade 1: number of patients with an event [4, 8]: 1 | dose-limiting toxicities (DLTs) ([4]; rucaparib 500 mg BID + bevacizumab 15 mg/kg d1 q21d): No DLTs | ALT increase, grade 2: number of patients with an event [4, 9]: 1 | ALT increase, grade 3: number of patients with an event [4, 9]: 1 | AST increase, grade 2: number of patients with an event [4, 9]: 1 | AST increase, grade 3: number of patients with an event [4, 9]: 1 | Abdominal pain, grade 1: number of patients with an event [4, 9]: 1 | Arthralgia, grade 1: number of patients with an event [4, 9]: 1 | Arthralgia, grade 2: number of patients with an event [4, 9]: 1 | Constipation, grade 2: number of patients with an event [4, 9]: 1 | Depression, grade 1: number of patients with an event [4, 9]: 1 | Depression, grade 1: number of total events [4, 9]: 2 | Depression, grade 2: number of patients with an event [4, 9]: 1 | Depression, grade 3: number of patients with an event [4, 9]: 1 | Diarrhea, grade 1: number of patients with an event [4, 9]: 1 | Dysgeusia, grade 1: number of patients with an event [4, 9]: 1 | Epigastralgia, grade 1: number of patients with an event [4, 9]: 1 | Fatigue, grade 1: number of patients with an event [4, 9]: 1 | Fever, grade 2: number of patients with an event [4, 9]: 1 | Hallucination, grade 3: number of patients with an event [4, 9]: 1 | Headache, grade 1: number of patients with an event [4, 9]: 1 | Lack of appetite, grade 1: number of patients with an event [4, 9]: 1 | Limb pain, grade 1: number of patients with an event [4, 9]: 1 | Mucositis, grade 1: number of patients with an event [4, 9]: 1 | Nausea, grade 1: number of patients with an event [4, 9]: 3 | Nausea, grade 1: number of total events [4, 9]: 4 | Nausea, grade 2: number of patients with an event [4, 9]: 1 | Nausea, grade 2: number of total events [4, 9]: 3 | Neutrophils decreased, grade 2: number of patients with an event [4, 9]: 1 | Skin bruises, grade 1: number of patients with an event [4, 9]: 1 | Stranguria, grade 1: number of patients with an event [4, 9]: 1 | Toothache, grade 1: number of patients with an event [4, 9]: 1 | patients affected by DLTs ([4]; rucaparib 600 mg BID + bevacizumab 15 mg/kg d1 q21d): two out of three patients | range of trough concentrations ([5]; 400 mg BID): 1.5 to 1.6 µg/mL | range of trough concentrations ([5]; 500 mg BID): 1.8 to 2.0 µg/mL | range of trough concentrations ([5]; 600 mg BID): 1.6 to 2.1 µg/mL | dose proportionality of plasma exposure ([5]; 400-600 mg BID): approximately dose proportional | Cmax and AUC at steady state (days 1 and 21) relative to day −7 ([5]; all dose levels): two to three times higher | Cmin, mean (±SD) ([5]; first administration, day −7, 400 mg BID, n 3): 200 ± 100 ng/mL | Cmin, mean (±SD) ([5]; first administration, day −7, 500 mg BID, n 3): 400 ± 100 ng/mL | Cmin, mean (±SD) ([5]; first administration, day −7, 600 mg BID, n 3): 300 ± 200 ng/mL | AUC(0-t) ([5]; 400 mg): 3400 ± 800 ng·h/mL | Tmax ([5]; 400 mg, first administration, day −7, 400 mg BID, n 3): 3.4 ± 0.7 h | AUC(0-t) ([5]; 500 mg): 4700 ± 1900 ng·h/mL | Cmax ([5]; 500 mg): 900 ± 600 ng/mL | Tmax ([5]; 500 mg, steady state, day 21, with bevacizumab, 500 mg BID, n 3): 2 ± 1 h | AUC(0-t) ([5]; 600 mg): 4900 ± 1600 ng·h/mL | Cmax ([5]; 600 mg): 1000 ± 200 ng/mL | Tmax ([5]; 600 mg, first administration, day −7, 600 mg BID, n 3): 3.4 ± 1.2 h | Tmax [5, 10]: 4.6 ± 2.9 h | Tmax [5, 11]: 1.7 ± 1.2 h | Tmax [5, 12]: 3 ± 1 h | CmaxSS, mean (±SD) [5, 10]: 2400 ± 200 ng/mL | CminSS, mean (±SD) [5, 10]: 1400 ± 300 ng/mL | Ctrough, mean (±SD) [5, 10]: 1600 ± 100 ng/mL | CmaxSS, mean (±SD) [5, 11]: 2600 ± 500 ng/mL | CminSS, mean (±SD) [5, 11]: 1600 ± 700 ng/mL | Ctrough, mean (±SD) [5, 11]: 1800 ± 700 ng/mL | CmaxSS, mean (±SD) [5, 12]: 2600 ± 500 ng/mL | CminSS, mean (±SD) [5, 12]: 1400 ± 300 ng/mL | Ctrough, mean (±SD) [5, 12]: 1600 ± 100 ng/mL | CmaxSS, mean (±SD) [5, 13]: 2600 ± 900 ng/mL | CminSS, mean (±SD) [5, 13]: 1300 ± 400 ng/mL | Ctrough, mean (±SD) [5, 13]: 1500 ± 300 ng/mL | CmaxSS, mean (±SD) [5, 14]: 2300 ± 400 ng/mL | CminSS, mean (±SD) [5, 14]: 1500 ± 500 ng/mL | Ctrough, mean (±SD) [5, 14]: 2000 ± 600 ng/mL | CmaxSS, mean (±SD) [5, 15]: 2500 ± 1300 ng/mL | CminSS, mean (±SD) [5, 15]: 1600 ± 1200 ng/mL | Ctrough, mean (±SD) [5, 15]: 2100 ± 300 ng/mL | patients with dose reduction due to a TEAE (patients [6]): 55% | patients with grade 3 or higher TEAEs (patients [6]): 56% | patients with grade 3 or higher anemia (patients [6]): 19% | incidence of increased alanine/aspartate aminotransferase levels (patients [2]; vs olaparib or niraparib): higher incidence
